Measurements collected from several papers.
Protocols differ between the studies behind these lines.
EGFR del752-759: Epidermal growth factor receptor (EGFR, Homo sapiens, UniProt P00533, del752-759)
EGFR: Epidermal growth factor receptor (EGFR, Homo sapiens, UniProt P00533)
EGFR L861Q: Epidermal growth factor receptor (EGFR, Homo sapiens, UniProt P00533, L861Q)
EGFR A750P/del747-749: Epidermal growth factor receptor (EGFR, Homo sapiens, UniProt P00533, A750P/del747-749)

SMILES	target	test	setting	endpoint	result
CN1CCN(C(=O)c2ccc(NC(=O)Nc3ccc(N(C)c4ccnc(Nc5ccc(CS(C)(=O)=O)cc5)n4)cc3)cc2)CC1	EGFR del752-759	binding	1 µM	remaining binding	100%
COc1c(Cl)cccc1Nc1c(-c2ccncc2OC[C@@H]2COCCO2)[nH]c2c1C(=O)NCC2	EGFR	enzyme activity, inhibitor, radiometric	1 µM	inhibition	> 80%
CCCCC(=O)Nc1ccc(-c2ccc3ncn(CCC)c(=O)c3c2)cn1	EGFR L861Q	binding, competition with immobilised ligand	0.5 µM	remaining binding	100%
CC#CC(=O)N1CCC[C@H]1c1nc(-c2ccc(C(=O)Nc3ccccn3)cc2)c2c(N)nccn12	EGFR del752-759	enzyme activity, inhibitor	1 µM	inhibition	0%
Cc1ccc(NC(=O)c2ccnc(C(F)(F)F)c2)cc1-c1cc(OCCO)nc(N2CCOCC2)c1	Epidermal growth factor receptor (EGFR, Homo sapiens, UniProt P00533, L858R/T790M)	binding	1 µM	remaining binding	84%
C1=C/COCc2cc(ccc2OCCN2CCCC2)Nc2nccc(n2)-c2cccc(c2)COC/1	EGFR A750P/del747-749	binding	0.1 µM	remaining binding	67%
COc1ccc2[nH]c3c4[nH]c5ccc(OC)cc5c4c4c(c3c2c1)C(=O)NC4=O	EGFR L861Q	binding	1 µM	remaining binding	71%
C=CC(=O)N1CCC([C@@H]2CCNc3c(C(N)=O)c(-c4ccc(Oc5ccccc5)cc4)nn32)CC1	Epidermal growth factor receptor (EGFR, Homo sapiens, UniProt P00533, G719S)	cell-free assay	1 µM	inhibition	95%
CS(=O)(=NC#N)c1ccccc1Nc1nc(Nc2ccc(CO)nc2)ncc1Cl (stereo not drawn)	EGFR	enzyme activity, inhibitor, radiometric	1 µM	remaining activity	98.3%
C[C@H]1CC[C@H](n2c3cnccc3c3cnc(Nc4ccc5c(n4)CCN(C(=O)CO)C5)nc32)CC1	Epidermal growth factor receptor (EGFR, Homo sapiens, UniProt P00533, del746-750)	cell-free assay	1 µM	remaining signal	84%
CO[C@@H]1[C@H](N(C)C(=O)c2ccccc2)C[C@H]2O[C@]1(C)n1c3ccccc3c3c4c(c5c6ccccc6n2c5c31)C(=O)NC4	EGFR A750P/del747-749	enzyme activity, inhibitor	1 µM	inhibition	74%
CNC(=O)c1ccccc1Nc1nc(Nc2ccc(CO)cc2)ncc1Cl	EGFR	enzyme activity, inhibitor, radiometric	1 µM	remaining activity	7.68%
COc1ccc2oc(-c3ccc4nc(N)oc4c3)c/c(=N\c3ccccc3NC(=O)CCN)c2c1	EGFR	binding	1 µM	remaining binding	97%
CNC(=O)c1ccccc1Nc1nc(Nc2ccc(CO)nc2)ncc1Cl	EGFR	enzyme activity, inhibitor, radiometric	1 µM	remaining activity	26%
N#Cc1ccc(NC(=O)Nc2ccccc2)cc1	EGFR	cell-free assay, competition with immobilised ligand	25 µM	remaining binding	87%
